INS-1E GSIS act – primary screen for activators of insulin secretion dependent on glucose, INS-1E cells, GLuc reporter luminescence | INS-1E GLuc reporter insulin secretion, 2-3 h | activation, % at 16.6 µM | actives 0.61% (n = 370,000);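 active means lowest replicate activation of at least 40%, so every replicate reaches that level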
ERp5 inh – inhibitors of human ERp5; Q15084; ERp5 insulin aggregation, absorbance 650 nm, 90 min; inhibition, % at 9.99 µM; actives 0.05% (n = 350,000); AID 651711;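 active means mean replicate inhibition above about 25%, with every replicate also reaching it, limit read from the data, passing the limit was not always enough; inconclusive means only one of those two criteria met; inactive means neither criterion met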
SIRT5 inh – inhibitors of human sirtuin-5 desuccinylase; Purified SirT5, succinyl-peptide AMC, trypsin-coupled fluorescence; inhibition, % at 15 µM; actives 1.1% (n = 330,000); AID 652115; in the data active means inhibition above about 15%; inconclusive means no clear call, values can overlap the other calls
Target sequence (Q9NXA8 whole entry, looked up): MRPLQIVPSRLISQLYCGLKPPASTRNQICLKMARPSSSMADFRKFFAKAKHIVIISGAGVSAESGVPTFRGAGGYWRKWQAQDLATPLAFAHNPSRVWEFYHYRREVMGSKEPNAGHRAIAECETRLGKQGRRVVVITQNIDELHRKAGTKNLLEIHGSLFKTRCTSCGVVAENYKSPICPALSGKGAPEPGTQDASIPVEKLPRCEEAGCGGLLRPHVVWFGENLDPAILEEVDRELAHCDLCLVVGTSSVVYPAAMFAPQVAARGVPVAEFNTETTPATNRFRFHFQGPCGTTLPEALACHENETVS
PDI inh – inhibitors of human protein disulfide isomerase; actives 0.052% (n = 350,000); PDI insulin aggregation turbidity, A650, 90 min; P07237; AID 588391; inhibition, % at 10 µM;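 active means mean inhibition across replicates of 30% or more, whatever share of single replicates reach that level; inconclusive means mean inhibition below 30% while every single replicate reaches 30%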
S100A4 inh HTS – S100A4-myosin IIA interaction inhibition | inhibition, % at 10.7 µM | S100A4/TAMRA-MyoIIA peptide fluorescence polarization | actives 0.14% (n = 360,000) | AID 652163 | P26447;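 active means mean inhibition of at least 70% across replicates, with every replicate also reaching that level; inconclusive means mean inhibition reaches 70% but some replicates fall short; inactive means mean inhibition below 70%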
Target sequence (P26447 whole entry, looked up): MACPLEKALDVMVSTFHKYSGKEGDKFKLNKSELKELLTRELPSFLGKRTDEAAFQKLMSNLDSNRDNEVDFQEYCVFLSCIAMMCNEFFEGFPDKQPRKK
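System – human S100A4 monomer protein, biochemical binding assay · Buffer or medium – Calcium-containing HEPES buffer, pH 7.2 · Timing – 5 min between mix addition and reading · Also added – TAMRA-labelled myosin IIA heavy-chain peptide probe, 5 nM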
Numbers stand for hits; n = inactive; u = inconclusive; x = not tested or not shown; + = active, no number; ! = not confirmed by another sample. An excerpt weighted towards active compounds, which were near 1.5% of everything screened.

SMILES | INS-1E GSIS act | ERp5 inh | SIRT5 inh | PDI inh | S100A4 inh HTS
CCOc1ccc(NC(=O)CN(C)C(=O)C2CC(=O)N(c3ccc4c(c3)OCCO4)C2)cc1OCC (stereo not drawn) | n | n | n | n | n
O=C(C[C@H]1C[C@@H]2c3cc(NC(=O)CC4CC4)ccc3O[C@@H]2[C@@H](CO)O1)NCc1ccc(-c2ccccc2)cc1 | n | 63 | n | x | n
CCN(CC(=O)Nc1ccccc1OC)CC(=O)Nc1sccc1C#N | n | n | 15 | n | n
COc1ccc(-c2ccc(SCc3cccnc3)nn2)cc1OC | 47 | n | n | n | n
COc1ccc(C2c3ccc(O)cc3Oc3ncn(CC(C)C)c(=N)c32)cc1 (stereo not drawn) | n | n | n | n | n
O=C1CN(C(=O)NCC(=O)N[C@H](C(=O)O)c2ccccc2)c2ccccc2N1 | n | n | 18 | n | n
Cc1cc(NC(=O)c2ccno2)no1 | n | n | 19 | n | n
COc1ccc(OC)c(N(CC(=O)NN=C2CCN(C)CC2)S(=O)(=O)c2ccccc2)c1 | 93 | n | n | n | n
CC(C)NC(=O)Nc1ccc2c(c1)CC(=O)N([C@H](C)CO)C[C@H](C)[C@H](CN(C)C(=O)Nc1ccc(F)cc1)O2 | n | n | n | x | x
COc1ccc2c3c(n(C)c2c1)[C@H](CO)N(S(C)(=O)=O)CC31CCN(CC2CCCCC2)CC1 | n | n | n | x | n
COc1cccc(-c2cc(C(=O)Nc3cc(C)on3)no2)c1 | 73 | x | x | n | x
O=C1[C@H]2[C@@H](c3ccccc3)N[C@]3(CCCN(Cc4ccccc4)C3=O)[C@H]2C(=O)N1Cc1ccccc1 | x | n | n | n | n
CCCc1cc2c(OC)ccc(O)c2c(=O)n1C | 53 | n | x | x | n
COc1ccc(C(=O)Nc2ccc(N3CCN(c4ccc(OC)cc4)CC3)c(C#N)c2)cc1 | x | x | x | n | x
NC(=O)c1sc2nc3c(c(-c4cccnc4)c2c1N)CCC3 | x | x | x | n | x
CC(C)c1cn(CC[C@H]2CC[C@H](NS(=O)(=O)c3ccc(F)cc3)[C@@H](CO)O2)nn1 | n | n | 20 | x | n
C[C@@H]1CN([C@H](C)CO)S(=O)(=O)c2ccc(C3=CCCCC3)cc2O[C@H]1CN(C)C(=O)Cc1ccccc1 | n | n | 15 | x | n
O=C1CSC(c2cccc([N+](=O)[O-])c2)N1Cc1ccccc1 (stereo not drawn) | n | n | n | n | n
Cc1ccc(S(=O)(=O)Nc2ccc3c(c2)C(=O)N([C@H](C)CO)C[C@H](C)[C@@H](CN(C)C(=O)NC(C)C)OCCCC[C@H](C)O3)cc1 | n | n | n | x | n
CN(CC(=O)Nc1ccccc1C(F)(F)F)C(=O)c1ccc(N2C(=O)CCC2=O)cc1 | n | n | 17 | n | n
Cc1cccc(N2CCN(C(=O)COc3ccc4c(C)cc(=O)oc4c3C)CC2)c1C | n | n | 19 | n | n
CCC(=O)N(C)C[C@H]1Oc2ncc(-c3ccc(C(=O)N(C)C)cc3)cc2C(=O)N([C@@H](C)CO)C[C@H]1C | n | n | n | x | 111
COc1cc(NC(=O)COC(=O)CNC(=O)c2ccc(Cl)cc2)c(C)cc1[N+](=O)[O-] | n | x | x | n | x
C[C@@H]1CCCCO[C@@H](CN(C)CC2CCCCC2)[C@@H](C)CN([C@H](C)CO)C(=O)c2cc(NC(=O)Nc3ccc(F)cc3)ccc2O1 | n | n | n | x | n
Cc1ncc(CN2CCC(CO)(CCOc3ccccc3)CC2)s1 | n | n | n | n | n
SMILES | INS-1E GSIS act | ERp5 inh | SIRT5 inh | PDI inh | S100A4 inh HTS
CC(=O)N1[C@@H]2c3ccc(-c4cccc(F)c4)c(=O)n3C[C@H]1[C@H](CO)[C@H]2C(=O)NCC1CC1 | n | n | n | x | n
C[C@@H]1CN([C@@H](C)CO)S(=O)(=O)c2ccc(C3=CCCCC3)cc2O[C@@H]1CN(C)C(=O)Cc1ccncc1 | n | n | n | x | n
COc1ccc(S(=O)(=O)N(C)C[C@@H]2OCCCC[C@@H](C)Oc3ccc(NS(=O)(=O)c4ccccc4)cc3C(=O)N([C@@H](C)CO)C[C@@H]2C)cc1 | n | n | n | x | n
COc1cccc2c1C(=O)c1c(O)c3c(c(O)c1C2=O)CC(O)(C(C)=O)CC3OC1CC(O)C(O)C(C)O1 (stereo not drawn) | x | n | x | n | +
C[C@@H]1CN([C@@H](C)CO)S(=O)(=O)c2ccc(C3=CCCC3)cc2O[C@@H]1CN(C)C(=O)c1cccnc1 | n | n | n | x | n
Cn1c(COc2ccccc2)nnc1SCC(=O)Nc1nnc(C2CC2)s1 | n | 27 | n | n | n
C[C@H]1CN([C@@H](C)CO)C(=O)c2cccc(NC(=O)Nc3cccc4ccccc34)c2O[C@H]1CN(C)Cc1ccc(C(F)(F)F)cc1 | n | n | n | x | n
CCOC(=O)c1cnc2ccc(Cl)cc2c1Nc1ccc(S(=O)(=O)Nc2ncccn2)cc1 | 40 | x | x | n | x
CCC(CC)CN1CCC(CN2C(=O)C(=O)NC[C@@H]2[C@@H](C)CC)CC1 | n | n | n | n | n
C[C@H](CO)N1C[C@H](C)[C@@H](CN(C)S(=O)(=O)c2ccc(Cl)cc2)OCc2cnnn2CCCC1=O | n | n | n | n | n
CCOC(=O)c1cc([N+](=O)[O-])c([N+](=O)[O-])cc1NC(C)=O | 61 | n | n | n | n
CNC[C@H]1OCCCC[C@H](C)Oc2ccc(NS(C)(=O)=O)cc2C(=O)N([C@H](C)CO)C[C@@H]1C | n | n | n | x | n
C[C@@H]1CCCCO[C@H](CN(C)Cc2ccc3c(c2)OCO3)[C@@H](C)CN([C@H](C)CO)C(=O)c2cc(NC(=O)CCC(F)(F)F)ccc2O1 | n | n | n | x | n
Cc1c(O)ccc2c(CN3CCN(C/C=C/c4ccccc4)CC3)cc(=O)oc12 | n | n | n | 44 | n
C[C@H](O)C#Cc1ccc2c(c1)O[C@H](CN(C)Cc1ccc(-c3ccccc3)cc1)[C@@H](C)CN([C@@H](C)CO)S2(=O)=O | n | n | 30 | x | n
C[C@H]1CCCCO[C@H](CN(C)C)[C@@H](C)CN([C@@H](C)CO)C(=O)c2cc(NC(=O)NC3CCCCC3)ccc2O1 | n | n | n | x | n
C[C@@H](NC(=O)[C@@H]1[C@@H](CO)[C@@H]2Cn3c(ccc(-c4ccccc4)c3=O)[C@H]1N2C)c1ccccc1 | n | n | n | x | n
CO[C@H](CN(C)CC1CCOCC1)[C@@H](C)CN(C(=O)Nc1ccc(F)cc1)[C@H](C)CO | n | n | n | x | n
C[C@H]1CN([C@@H](C)CO)C(=O)c2cc(NS(=O)(=O)c3ccccc3)ccc2O[C@@H]1CN(C)C(=O)Nc1ccc(C(F)(F)F)cc1 | n | x | x | x | x
O=C(C[C@@H]1C[C@H]2c3cc(NC(=O)C4CCOCC4)ccc3O[C@H]2[C@H](CO)O1)NCCc1ccccc1 | n | n | n | x | n
